Laboratory results reported in ChEMBL document CHEMBL4837261, “Optimization of TopoIV Potency, ADMET Properties, and hERG Inhibition of 5-Amino-1,3-dioxane-Linked Novel Bacterial Topoisomerase Inhibitors: Identification of a Lead with In Vivo Efficacy against MRSA” (J Med Chem, 2021).
≈ marks a conversion by molar mass, not a printed value.

How the values were obtained:
Cav1.2 = Cav1.2 (Homo sapiens, UniProt Q13936); assay: Inhibition of recombinant human Cav1.2 expressed in human HEK293 cells at 100 uM measured at peak current by automated Qpatch clamp assay relative to control; type: ADME, cell-based; conditions: HEK293 cells expressing recombinant human Cav1.2
[1] = Oral bioavailability in ICR (CD-1) mouse at 50 mg/kg measured up to 1440 mins by LC-MS/MS analysis; type: ADME, organism-based; conditions: in vivo
Method in brief: (§1)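 Male ICR (CD-1) mice, 22 ± 2 g, given free base in DMSO/Solutol HS-15/0.9% NaCl (5/5/90) at 50 mg/kg PO or 10 mg/kg IV. Three mice per timepoint, 8 timepoints. Plasma taken by cardiac puncture at 10–1440 min (PO) or 3–1440 min (IV). Measured by LC-MS/MS, with parameters from noncompartmental analysis.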

THP-1 = assay: Cytotoxicity against human THP-1 cells; type: cell-based
Method in brief: (§2)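 THP-1, HepG2 and HeLa cells were exposed to compound from 128 to 0.0625 μg/mL. IC50 was obtained by nonlinear regression of the inhibition curves.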

Staphylococcus aureus [2] = assay: Antibacterial activity against cystic fibrosis isolate Staphylococcus aureus by CLSI method; type: functional
[3] = Half life in ICR (CD-1) mouse at 10 mg/kg, iv measured up to 1440 mins by LC-MS/MS analysis; type: ADME, organism-based; conditions: in vivo
Method in brief: (§3)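 Male ICR (CD-1) mice, 22 ± 2 g, given the free base in DMSO/Solutol HS-15/0.9% NaCl (5/5/90, v/v/v), IV at 10 mg/kg or PO at 50 mg/kg; 24 mice per route, three per timepoint. Plasma was taken by cardiac puncture at 3–1440 min (IV) or 10–1440 min (PO), measured by LC-MS/MS, and parameters were derived by noncompartmental analysis.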

[4] = Kinetic solubility of the compound at pH 7.4 buffer; type: physicochemical; conditions: read-out: Kinetic_solubility
Method in brief: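 Kinetic aqueous solubility was measured in buffer at pH 7.4.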

[5] = Volume of distribution at steady state in ICR (CD-1) mouse at 10 mg/kg, iv measured up to 1440 mins by LC-MS/MS analysis; type: ADME, organism-based; conditions: in vivo, read-out: Vdss; method in brief: as §1
Klebsiella pneumoniae = assay: Antibacterial activity against Klebsiella pneumoniae isolates by CLSI method; type: functional
[6] = molecular target: Sodium channel protein type 5 subunit alpha (Homo sapiens, UniProt Q14524); assay: Activation of recombinant human Nav1.5 late expressed in human HEK293 cells assessed as activation of late current at 100 uM by automated Qpatch clamp assay relative to control; type: ADME, cell-based; conditions: hek293, 100 µM
KCNQ1 = KCNQ1 (Homo sapiens, UniProt P51787); assay: Inhibition of recombinant human KCNQ1 expressed in CHO-K1 cells at 100 uM by automated Qpatch clamp assay relative to control; type: ADME, cell-based; conditions: CHO-K1 cells expressing recombinant human KCNQ1
Cytochrome P450 2C9 = Cytochrome P450 2C9 (Homo sapiens, UniProt P11712); assay: Inhibition of CYP2C9 (unknown origin); type: ADME
[7] = molecular target: DNA gyrase (Staphylococcus aureus) (UniProt P0A0K8+P20831); assay: Inhibition of Staphylococcus aureus DNA Gyrase assessed as reduction in supercoiling pBR322 DNA by measuring induction of single strand breaks by ethidium bromide staining based agarose gel electrophoresis; type: protein-complex assay; conditions: dose 1-100 µM
Method in brief: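 Gyrase-mediated cleavage of negatively supercoiled pBR322 ran for 30 min at 37 °C with compound at 0.5–200 μM. Single- and double-strand break products were quantified from gel lane fluorescence, corrected for differential emission of supercoiled versus linear DNA.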

CYP2C19 = CYP2C19 (Homo sapiens, UniProt P33261); assay: Inhibition of CYP2C19 (unknown origin) at 10 uM relative to control; type: ADME
Escherichia coli = assay: Antibacterial activity against Escherichia coli isolates by CLSI method; type: functional
Kv4.3 (KCND3) = Kv4.3 (KCND3) (Homo sapiens, UniProt Q9UK17); assay: Inhibition of recombinant human Kv4.3 expressed in human HEK293 cells at 100 uM measured at peak current by automated Qpatch clamp assay relative to control; type: ADME, cell-based; conditions: HEK293 cells expressing recombinant human Kv4.3
Enterococcus faecalis = assay: Antibacterial activity against vancomycin-resistant Enterococcus faecalis by CLSI method; type: functional
HepaRG = assay: Cytotoxicity against human HepaRG cells at 100 uM by ATP depletion assay; type: cell-based
Method in brief: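 An ATP depletion read-out in HepaRG cells gave cytotoxicity across 0.01–100 μM, reported as % cytotoxicity at 100 μM.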

[8] = Cmax in ICR (CD-1) mouse at 50 mg/kg, po measured up to 1440 mins by LC-MS/MS analysis; type: ADME, organism-based; design: route oral, dose 50 mg/kg, time <=1440; conditions: in vivo; method in brief: as §3
Pseudomonas aeruginosa = assay: Antibacterial activity against Pseudomonas aeruginosa isolates by CLSI method; type: functional
Staphylococcus aureus [9] = assay: Antibacterial activity against Staphylococcus aureus harbouring GyrA D83N mutant by CLSI method; type: functional
CYP1A2 = CYP1A2 (Homo sapiens, UniProt P05177); assay: Inhibition of CYP1A2 (unknown origin) at 10 uM relative to control; type: ADME
Cytochrome P450 2B6 = Cytochrome P450 2B6 (Homo sapiens, UniProt P20813); assay: Inhibition of CYP2B6 (unknown origin); type: ADME
Topoisomerase IV = Topoisomerase IV (Staphylococcus aureus, UniProt P0C1S7+P0C1U9); assay: Inhibition of Staphylococcus aureus topoisomerase IV decatenation activity using kDNA as substrate by ethidium bromide/bromophenol blue staining based agarose gel electrophoresis analysis; type: protein-complex assay
Streptococcus pyogenes = assay: Antibacterial activity against Streptococcus pyogenes isolates by CLSI method; type: functional
HepG2 = assay: Cytotoxicity against human HepG2 cells; type: cell-based; method in brief: as §2
DNA gyrase = DNA gyrase (Staphylococcus aureus, UniProt P0A0K8+P20831); assay: Inhibition of Staphylococcus aureus Gyrase supercoiling activity assessed as reduction in supercoiling pBR322 DNA by measuring relaxation by bromophenol blue staining based TAE gel method; type: protein-complex assay
CYP2C8 = CYP2C8 (Homo sapiens, UniProt P10632); assay: Inhibition of CYP2C8 (unknown origin) at 10 uM relative to control; type: ADME
Staphylococcus aureus [10] = assay: Antibacterial activity against Staphylococcus aureus 3527 by CLSI method; type: functional
Enterobacter cloacae = assay: Antibacterial activity against Enterobacter cloacae isolates by CLSI method; type: functional
[11] = Metabolic stability in human microsomes assessed as half life; type: ADME, Microsome
Method in brief: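 Run at RTI International. Covers plasma protein binding (mouse, human; percent free), CACO-2 permeability and efflux, and microsomal stability (mouse and human microsomes) giving half-life.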

Enterococcus faecium = assay: Antibacterial activity against vancomycin-resistant Enterococcus faecium by CLSI method; type: functional

For `COc1ccc2ncc(F)c(C[C@H](O)[C@H]3OC[C@H](NCc4cc5c(nn4)OCCS5)CO3)c2n1`, the inhibition at 100 µM (Cav1.2) was < 25%, the bioavailability [1] was 49% and the IC50 (THP-1) was > 125 µM. The MIC (Staphylococcus aureus [2]) was 0.125 µg/mL (≈ 0.255 µM), the half-life [3] was 0.633 h and the solubility kinetic [4] was 61.4 µM (≈ 30.1 µg/mL). The Vd [5] was 1 L/kg, the MIC50 (Klebsiella pneumoniae) was > 64 µg/mL and the Activity [6] was < 25%. The inhibition at 100 µM (KCNQ1) was < 25%, the IC50 (Cytochrome P450 2C9) was > 10 µM and the Activity [7] was “Dose-Dependent Effect”. For the same molecule, the inhibition at 10 µM (CYP2C19) was > 50%, the MIC50 (Escherichia coli) was > 64 µg/mL and the inhibition at 100 µM (Kv4.3 (KCND3)) was < 25%. The MIC50 (Enterococcus faecalis) was 0.25 µg/mL (≈ 0.511 µM), the MIC90 (Enterococcus faecalis) was 1 µg/mL (≈ 2.04 µM) and the Activity (HepaRG) was 12%. The Cmax [8] was 7020 ng/mL, the MIC50 (Pseudomonas aeruginosa) was > 64 µg/mL and the MIC (Staphylococcus aureus [9]) was 4 µg/mL (≈ 8.17 µM). For the same molecule, the inhibition at 10 µM (CYP1A2) was > 50%, the IC50 (Cytochrome P450 2B6) was > 10 µM and the IC50 (Topoisomerase IV) was 3.5 µM. For the same molecule, the MIC50 (Streptococcus pyogenes) was 0.5 µg/mL (≈ 1.02 µM), the IC50 (HepG2) was > 125 µM and the IC50 (DNA gyrase) was 0.22 µM. The inhibition at 10 µM (CYP2C8) was > 50%, the MIC (Staphylococcus aureus [10]) was 0.25 µg/mL (≈ 0.511 µM) and the MIC50 (Enterobacter cloacae) was > 64 µg/mL. It also gave a half-life [11] of 1.57 h, an MIC50 (Enterococcus faecium) of 0.25 µg/mL (≈ 0.511 µM) and an MIC90 (Enterococcus faecium) of 1 µg/mL (≈ 2.04 µM).
